Key:
[1] = Intrinsic clearance in human liver microsomes; assay type: ADME; settings: read-out: CLH
[2] = Intrinsic clearance in rat liver microsomes; assay type: ADME; settings: read-out: CLH
[3] = Unbound fraction in human plasma; assay type: ADME, cell-free
Procedure, shortened: (§1)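 Plasma protein binding was determined in human, rat or mouse plasma and reported as the fraction unbound (fu).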

[4] = Unbound fraction in mouse plasma; assay type: ADME, cell-free; procedure, shortened: as §1
[5] = Plasma clearance in rat at 0.2 mg/kg, iv; assay type: ADME, organism-based
Procedure, shortened: (§2)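 Rats received a single IV dose of 0.2 mg/kg, given either as a discrete dose or within an IV cassette study. Reported parameters were plasma clearance CLp (mL/min/kg), T1/2, and volume of distribution at steady state Vss (L/kg).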

[6] = Half life in rat at 0.2 mg/kg, iv; assay type: ADME, organism-based; settings: in vivo; procedure, shortened: as §2
[7] = Volume of distribution at steady state in rat at 0.2 mg/kg, iv; assay type: ADME, organism-based; settings: in vivo, read-out: Vdss; procedure, shortened: as §2
[8] = Unbound fraction in rat plasma; assay type: ADME, cell-free; procedure, shortened: as §1
[9] = target: Menin/Histone-lysine N-methyltransferase MLL (Homo sapiens, UniProt O00255); assay: Inhibition of menin-MLL1 interaction (unknown origin) incubated for 1 hr by fluorescein and Texas Red labeled MBM1 based fluorescence polarization assay; assay type: protein assay
MV4-11 = assay: Growth inhibition of human MV4-11 cells; assay type: functional
[10] = Drug level in rat hepatic S9 fraction treated with compound 10b assessed as compound formation; assay type: ADME, tissue-based, Liver

Sequence of Menin/Histone-lysine N-methyltransferase MLL (O00255 whole entry): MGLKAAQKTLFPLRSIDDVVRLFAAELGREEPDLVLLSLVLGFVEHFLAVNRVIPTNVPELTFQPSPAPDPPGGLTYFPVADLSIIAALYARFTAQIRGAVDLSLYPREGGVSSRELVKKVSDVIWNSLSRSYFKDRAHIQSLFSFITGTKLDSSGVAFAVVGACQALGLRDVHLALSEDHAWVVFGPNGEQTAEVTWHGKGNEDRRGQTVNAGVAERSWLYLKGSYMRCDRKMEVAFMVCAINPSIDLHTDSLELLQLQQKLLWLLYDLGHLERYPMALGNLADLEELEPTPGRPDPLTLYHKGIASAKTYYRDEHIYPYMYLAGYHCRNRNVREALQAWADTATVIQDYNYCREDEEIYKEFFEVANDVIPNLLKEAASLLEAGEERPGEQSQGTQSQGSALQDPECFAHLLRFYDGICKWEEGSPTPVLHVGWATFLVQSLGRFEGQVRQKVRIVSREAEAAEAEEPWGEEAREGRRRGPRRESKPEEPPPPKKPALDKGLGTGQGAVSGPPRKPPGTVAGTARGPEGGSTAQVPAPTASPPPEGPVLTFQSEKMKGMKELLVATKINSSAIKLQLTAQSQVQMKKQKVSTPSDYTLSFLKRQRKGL
Sequence of Menin/Histone-lysine N-methyltransferase MLL (Q03164 1-2718 partner limits assumed): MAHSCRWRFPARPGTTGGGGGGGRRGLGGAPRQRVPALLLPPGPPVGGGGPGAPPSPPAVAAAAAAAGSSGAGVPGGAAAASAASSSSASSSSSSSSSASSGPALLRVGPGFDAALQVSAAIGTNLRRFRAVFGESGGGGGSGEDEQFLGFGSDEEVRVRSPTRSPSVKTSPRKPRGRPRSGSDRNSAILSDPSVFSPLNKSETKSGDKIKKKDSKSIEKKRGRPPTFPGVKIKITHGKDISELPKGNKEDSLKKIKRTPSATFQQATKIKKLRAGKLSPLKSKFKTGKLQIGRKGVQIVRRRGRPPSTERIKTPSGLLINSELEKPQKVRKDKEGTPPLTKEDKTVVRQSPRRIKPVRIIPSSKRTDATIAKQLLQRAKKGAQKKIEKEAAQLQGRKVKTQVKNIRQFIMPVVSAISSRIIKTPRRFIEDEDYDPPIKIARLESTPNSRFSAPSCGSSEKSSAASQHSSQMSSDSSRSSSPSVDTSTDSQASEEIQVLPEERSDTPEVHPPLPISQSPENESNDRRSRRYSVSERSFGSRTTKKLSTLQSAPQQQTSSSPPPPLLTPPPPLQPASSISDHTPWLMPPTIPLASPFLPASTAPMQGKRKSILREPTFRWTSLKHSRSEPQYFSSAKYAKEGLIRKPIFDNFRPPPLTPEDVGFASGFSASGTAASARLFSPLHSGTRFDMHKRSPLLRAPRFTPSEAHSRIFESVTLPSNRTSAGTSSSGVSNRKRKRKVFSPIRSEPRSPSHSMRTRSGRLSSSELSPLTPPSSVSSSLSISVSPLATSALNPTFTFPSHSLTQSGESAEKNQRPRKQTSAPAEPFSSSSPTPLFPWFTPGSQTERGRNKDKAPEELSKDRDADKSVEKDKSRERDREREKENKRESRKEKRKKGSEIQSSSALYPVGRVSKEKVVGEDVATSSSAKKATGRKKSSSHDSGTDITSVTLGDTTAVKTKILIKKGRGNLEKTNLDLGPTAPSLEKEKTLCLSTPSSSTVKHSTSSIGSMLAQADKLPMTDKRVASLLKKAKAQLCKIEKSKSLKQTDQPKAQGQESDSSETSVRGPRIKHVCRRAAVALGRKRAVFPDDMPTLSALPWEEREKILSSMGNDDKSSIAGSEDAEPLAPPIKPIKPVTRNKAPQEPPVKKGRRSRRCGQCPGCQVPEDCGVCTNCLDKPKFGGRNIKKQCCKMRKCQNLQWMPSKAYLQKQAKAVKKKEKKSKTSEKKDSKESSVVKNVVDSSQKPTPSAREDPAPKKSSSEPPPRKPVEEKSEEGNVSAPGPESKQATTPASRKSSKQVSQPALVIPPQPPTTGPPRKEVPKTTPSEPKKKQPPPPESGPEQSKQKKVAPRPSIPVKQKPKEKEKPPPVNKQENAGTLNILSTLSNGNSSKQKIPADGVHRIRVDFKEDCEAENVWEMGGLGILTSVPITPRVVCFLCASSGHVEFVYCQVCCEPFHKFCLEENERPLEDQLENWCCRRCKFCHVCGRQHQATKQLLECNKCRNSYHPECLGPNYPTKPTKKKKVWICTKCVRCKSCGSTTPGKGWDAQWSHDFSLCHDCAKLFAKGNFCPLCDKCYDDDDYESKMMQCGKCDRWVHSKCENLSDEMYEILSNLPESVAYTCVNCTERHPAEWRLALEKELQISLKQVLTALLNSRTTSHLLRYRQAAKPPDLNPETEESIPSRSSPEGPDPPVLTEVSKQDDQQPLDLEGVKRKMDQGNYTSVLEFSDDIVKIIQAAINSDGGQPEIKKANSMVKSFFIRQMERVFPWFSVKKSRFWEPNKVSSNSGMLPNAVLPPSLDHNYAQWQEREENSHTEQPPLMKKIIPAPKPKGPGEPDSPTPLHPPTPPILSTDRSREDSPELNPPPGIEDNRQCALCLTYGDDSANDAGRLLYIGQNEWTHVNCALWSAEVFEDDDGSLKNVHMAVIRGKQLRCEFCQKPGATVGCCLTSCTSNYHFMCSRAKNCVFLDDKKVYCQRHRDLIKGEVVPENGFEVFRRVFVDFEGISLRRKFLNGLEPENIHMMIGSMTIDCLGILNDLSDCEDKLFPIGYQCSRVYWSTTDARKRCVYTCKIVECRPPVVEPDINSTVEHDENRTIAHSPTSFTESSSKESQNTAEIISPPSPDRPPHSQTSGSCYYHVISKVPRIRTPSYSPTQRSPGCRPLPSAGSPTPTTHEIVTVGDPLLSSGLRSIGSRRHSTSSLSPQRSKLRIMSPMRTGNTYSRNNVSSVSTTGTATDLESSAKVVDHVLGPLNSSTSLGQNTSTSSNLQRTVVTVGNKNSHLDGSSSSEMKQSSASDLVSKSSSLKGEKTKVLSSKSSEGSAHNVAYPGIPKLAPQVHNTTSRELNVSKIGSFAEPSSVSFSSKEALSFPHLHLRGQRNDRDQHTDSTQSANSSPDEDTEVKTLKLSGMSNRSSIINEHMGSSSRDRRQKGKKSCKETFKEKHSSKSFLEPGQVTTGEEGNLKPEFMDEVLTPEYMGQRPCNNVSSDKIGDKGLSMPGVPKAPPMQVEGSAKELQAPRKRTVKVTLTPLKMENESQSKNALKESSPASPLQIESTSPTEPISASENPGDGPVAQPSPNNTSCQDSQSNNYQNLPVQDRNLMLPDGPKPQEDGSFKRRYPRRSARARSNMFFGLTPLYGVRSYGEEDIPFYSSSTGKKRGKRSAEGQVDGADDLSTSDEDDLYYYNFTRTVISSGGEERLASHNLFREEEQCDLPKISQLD
Sequence of Menin/Histone-lysine N-methyltransferase MLL (Q03164 2719-3969 partner limits assumed): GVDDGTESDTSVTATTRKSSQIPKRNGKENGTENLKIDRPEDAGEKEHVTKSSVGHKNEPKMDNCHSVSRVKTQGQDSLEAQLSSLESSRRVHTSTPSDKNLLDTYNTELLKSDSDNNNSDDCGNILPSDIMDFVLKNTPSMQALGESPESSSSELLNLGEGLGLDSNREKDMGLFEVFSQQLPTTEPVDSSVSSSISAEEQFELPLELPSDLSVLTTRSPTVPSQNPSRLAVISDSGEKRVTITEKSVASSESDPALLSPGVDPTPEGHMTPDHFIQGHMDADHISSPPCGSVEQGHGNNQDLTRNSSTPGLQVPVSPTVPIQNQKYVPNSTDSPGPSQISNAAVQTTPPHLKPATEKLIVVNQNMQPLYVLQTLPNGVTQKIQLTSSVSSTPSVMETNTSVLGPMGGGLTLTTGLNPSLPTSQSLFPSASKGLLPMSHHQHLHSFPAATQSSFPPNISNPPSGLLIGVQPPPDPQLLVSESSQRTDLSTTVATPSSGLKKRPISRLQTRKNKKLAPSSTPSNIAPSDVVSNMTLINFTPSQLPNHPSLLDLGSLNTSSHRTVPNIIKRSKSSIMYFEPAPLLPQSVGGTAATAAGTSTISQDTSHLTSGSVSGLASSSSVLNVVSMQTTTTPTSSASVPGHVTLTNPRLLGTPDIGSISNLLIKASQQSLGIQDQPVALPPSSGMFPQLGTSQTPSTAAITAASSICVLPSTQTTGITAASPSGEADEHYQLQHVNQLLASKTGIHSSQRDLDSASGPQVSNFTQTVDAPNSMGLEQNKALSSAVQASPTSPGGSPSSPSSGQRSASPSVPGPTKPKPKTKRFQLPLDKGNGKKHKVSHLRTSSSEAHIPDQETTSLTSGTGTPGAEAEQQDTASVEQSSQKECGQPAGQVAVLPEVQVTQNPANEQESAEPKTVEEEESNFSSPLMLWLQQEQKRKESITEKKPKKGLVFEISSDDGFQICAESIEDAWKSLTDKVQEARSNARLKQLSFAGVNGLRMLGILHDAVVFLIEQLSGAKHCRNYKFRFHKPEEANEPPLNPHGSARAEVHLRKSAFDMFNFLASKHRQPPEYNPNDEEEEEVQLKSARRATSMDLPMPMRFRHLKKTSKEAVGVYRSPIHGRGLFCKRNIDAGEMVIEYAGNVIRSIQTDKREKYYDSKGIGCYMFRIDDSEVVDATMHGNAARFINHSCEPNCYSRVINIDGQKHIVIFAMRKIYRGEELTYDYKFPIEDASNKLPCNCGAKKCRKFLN

N#Cc1ccc(OCCCN2CCC(C(O)(c3nccs3)C3CCCC3)CC2)cc1 (stereo unspecified)
CLint scaled [1]: 77.4 mL/min/kg
CLint scaled [2]: 558 mL/min/kg
fraction unbound [3]: 0.117
fraction unbound [4]: 0.192

N#Cc1ccc(OCCCN2CCC(C(O)(c3ccccc3)C3CCCC3)CC2)cc1 (stereo unspecified)
CLint scaled [1]: 124 mL/min/kg
CLint scaled [2]: 919 mL/min/kg
fraction unbound [3]: 0.004
fraction unbound [4]: 0.013
clearance [5]: 40 mL/min/kg
half-life [6]: 96 min
Vd [7]: 2.9 L/kg

NS(=O)(=O)c1ccc(OCCCN2CCC(C(O)(c3cccc(F)c3)c3nccs3)CC2)cc1 (stereo unspecified)
CLint scaled [1]: 50 mL/min/kg
CLint scaled [2]: 206 mL/min/kg
fraction unbound [3]: 0.17
fraction unbound [4]: 0.166
clearance [5]: 26 mL/min/kg
half-life [6]: 84 min
Vd [7]: 4.4 L/kg
fraction unbound [8]: 0.322

N#Cc1ccc(OCCCN2CCC(C(O)(c3cccc(F)c3)c3nccs3)CC2)cc1 (stereo unspecified)
IC50 [9]: 460 nM
CLint scaled [1]: 69 mL/min/kg
CLint scaled [2]: 273 mL/min/kg
fraction unbound [3]: 0.04
clearance [5]: 32 mL/min/kg
half-life [6]: 168 min
Vd [7]: 7.2 L/kg
fraction unbound [8]: 0.108

CC1(C)CN=C(N2CCN(c3ncnc4sc(CC(F)(F)F)cc34)CC2)S1
GI50 (MV4-11): 3000 nM

NS(=O)(=O)c1ccc(OCCCN2CCC(C(O)(c3ccccn3)C3CCCC3)CC2)cc1 (racemic)
CLint scaled [1]: 16.2 mL/min/kg
CLint scaled [2]: 271 mL/min/kg
fraction unbound [3]: 0.291
fraction unbound [4]: 0.342
clearance [5]: 293 mL/min/kg
half-life [6]: 12 min
Vd [7]: 4.3 L/kg

O[C@](c1cccc(F)c1)(c1ccccn1)C1CCNCC1
Drug metabolism [10]: metabolite_detected

Source: ChEMBL document CHEMBL3585303, “Progress towards small molecule menin-mixed lineage leukemia (MLL) interaction inhibitors with in vivo utility” (Bioorg Med Chem Lett, 2015)
